Reference: ChEMBL document CHEMBL1141337, “The berkeleyacetals, three meroterpenes from a deep water acid mine waste Penicillium” (J Nat Prod, 2007)
Calls of active or inactive are those of the source. The rule behind the calls is not given here.

Assays:
[1] = target: T1, Caspase-1 (Homo sapiens) (UniProt P29466); assay: Inhibition of caspase 1
T1 sequence (whole entry): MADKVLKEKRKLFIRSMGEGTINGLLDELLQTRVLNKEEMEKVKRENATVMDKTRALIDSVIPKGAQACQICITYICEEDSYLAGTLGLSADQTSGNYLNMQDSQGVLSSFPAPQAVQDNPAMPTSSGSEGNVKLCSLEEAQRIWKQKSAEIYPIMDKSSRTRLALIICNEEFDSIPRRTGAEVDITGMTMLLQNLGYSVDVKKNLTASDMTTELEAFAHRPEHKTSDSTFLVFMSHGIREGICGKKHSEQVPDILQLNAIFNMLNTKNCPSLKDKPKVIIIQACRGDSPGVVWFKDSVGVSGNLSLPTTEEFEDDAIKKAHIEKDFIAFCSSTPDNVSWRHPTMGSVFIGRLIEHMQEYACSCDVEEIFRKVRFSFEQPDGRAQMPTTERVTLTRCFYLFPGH

[2] = test system: NCI-H460; assay: Growth inhibition of human NCI-H460 cells; format: functional, cell-based
Summary of the method: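 Run by the NCI Developmental Therapeutics Program human cancer cell line screen in its single-dose–response format.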

[3] = target: Stromelysin-1 (Homo sapiens) (UniProt P08254); assay: Inhibition of MMP3
Stromelysin-1 (Homo sapiens), sequence (P08254 100-477 limits assumed): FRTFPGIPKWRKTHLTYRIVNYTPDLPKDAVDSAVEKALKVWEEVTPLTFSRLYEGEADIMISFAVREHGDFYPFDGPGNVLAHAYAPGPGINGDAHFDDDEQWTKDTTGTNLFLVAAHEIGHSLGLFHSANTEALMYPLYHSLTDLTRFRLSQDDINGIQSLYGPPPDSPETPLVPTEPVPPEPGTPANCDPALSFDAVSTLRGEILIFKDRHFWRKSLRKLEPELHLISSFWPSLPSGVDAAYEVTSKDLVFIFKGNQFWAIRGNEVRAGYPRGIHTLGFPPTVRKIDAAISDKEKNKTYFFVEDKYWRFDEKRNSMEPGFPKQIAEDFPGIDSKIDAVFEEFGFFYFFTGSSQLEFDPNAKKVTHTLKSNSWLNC

Structure (SMILES)	Activity [1]	Activity [3]	Activity [2]
COC(=O)[C@]12C(=O)[C@H](C)O[C@@H]3OC(=O)[C@](C)(C[C@H]4[C@]5(CO5)C5=CC(=O)OC(C)(C)C5=CC[C@@]41C)[C@@H]32	Active	Active	–
C[C@@H]1O[C@@H]2OC(=O)[C@]3(C)C[C@@H]4[C@](C)(C(=O)C=C5C(=CC(=O)OC5(C)C)[C@@]45CO5)[C@H](C1=O)[C@H]23	Active	Active	Active

Now from value to molecule, other results behind:

Activity [1]	Activity [3]	Structure (SMILES)	Activity [2]
Active	Active	C=C1[C@@]2(C)C[C@H]3C(C)=C4CC(=O)OC(C)(C)C4=CC[C@]3(C)[C@]1(C(=O)OC)C(=O)[C@@](C)(O)C2=O	Active
Active	Active	COC(=O)[C@]12C(=O)[C@H](C)O[C@@H]3OC(=O)[C@](C)(C[C@H]4C(C)=C5CC(=O)OC(C)(C)C5=CC[C@@]41C)[C@@H]32	–
Active	Active	C=C1[C@@]2(C)C[C@H]3[C@@]4(C)C(=CC[C@]3(C)[C@]1(C(=O)OC)C(=O)[C@@](C)(O)C2=O)C(C)(C)C(=O)C[C@H]4O	–
